Results pooled from the literature.
Protocols differ between the studies behind these lines.

With `O=C(ONc1nc2nonc2nc1Nc1ccccc1F)c1ccc(OC(F)(F)F)cc1` the half-life was 0.25 to 0.45 h (male C57BL/6 mouse, plasma; oral, 10 mg/kg).
For `CCOc1ccc(N(C)S(=O)(=O)c2cc(Cl)sc2C(=O)Nc2cc(Cl)cc(C(=O)O)c2)cc1OC`, the half-life was 0.558 h (male C57BL/6 mouse, brain; intraperitoneal, 10 mg/kg).
With `CCN1CCN(Cc2ccc(NC(=O)c3ccc(C)c(NC(=O)c4cncc(-c5cccs5)c4)c3)cc2C(F)(F)F)CC1` the half-life was 2.71 h (mouse, plasma; intraperitoneal, 30 mg/kg, single dose).
`C=CS(=O)(=O)c1ccc(Nc2nc(OCC3CCCCC3)c3nc[nH]c3n2)cc1` gave a half-life of 5.27 h (male BALB/c mouse, plasma; intravenous, 20 mg/kg, single dose).
With `CN1CCN(C(=O)[C@H](CCCN[C@@H]2C[C@H]2c2ccc(F)cc2)NC(=O)c2ccc(-n3ccnn3)cc2)CC1` the half-life was 4.98 h (CD-1 mouse, plasma; oral, 10 mg/kg).
With `O=C1CC[C@H](N2Cc3c(ccc4c3OCC43CCN(C[C@@H]4CCC5(CCN(c6ccc([C@@H]7c8ccc(O)cc8CC[C@@H]7c7ccccc7)cc6)CC5)OC4)CC3)C2=O)C(=O)N1` the half-life was roughly 13 h (mouse, plasma; oral, 3 mg/kg).
`CC(C)C[C@H](NC(=O)[C@@H]1COCCCCCC(=O)N2C[C@H](F)C[C@H]2C(=O)N1)C(=O)[C@@]1(C)CO1` has a half-life of 0.79 h (male BALB/c mouse, plasma; oral, 150 mg/kg).
With `Nc1ncn([C@H]2C[C@H](O)[C@@H](CO)O2)c(=O)n1` the half-life was 0.91 h (female C57BL/6 mouse, plasma; oral, 0.4 mg/kg).
`CC(C(=O)Nc1c(F)cccc1F)N1CCN(c2ccccc2)CC1` (stereo not shown) has a half-life of roughly 0.45 h (female C57BL/6 mouse, brain; intraperitoneal, 10 mg/kg).
The half-life of `COc1cc(C(=O)OCCCN2CCCN(CCCOC(=O)c3cc(OC)c(OC)c(OC)c3)CC2)cc(OC)c1OC` is reported as 0.83 h (male CD-1 mouse, plasma; subcutaneous).
The half-life of `CC1=NN(/C(=N/c2nnc(C)s2)Nc2ccc(C)c(C)c2)C(c2cc(F)c(F)c(F)c2)S1` (stereo not shown) is reported as 1.56 h (male CD-1 mouse, plasma; intravenous, 1 mg/kg).
`CC(=O)O[C@@]12CO[C@@H]1C[C@H](O)[C@@]1(C)C(=O)[C@H](O)C3=C(C)[C@@H](OC(=O)[C@H](O)[C@@H](NC(=O)OC(C)(C)C)c4ccccc4)C[C@@](O)([C@@H](OC(=O)c4ccccc4)[C@H]21)C3(C)C` has a half-life of 2.7 h (male Kunming mouse, liver; oral, 20 mg/kg).
`O=C1CCC(N2Cc3cc(NC(=O)c4cccc(F)c4)ccc3C2=O)C(=O)N1` (stereo not shown) has a half-life of 1.2 h (female CD-1 mouse, plasma; intravenous, 3 mg/kg).
